Measured values as given in ChEMBL document CHEMBL1687907, “Incorporation of a bioactive reverse-turn heterocycle into a peptide template using solid-phase synthesis to probe melanocortin receptor selectivity and ligand conformations by 2D 1H NMR” (J Med Chem, 2011).
Active and inactive are the calls of the source. The calls are words filed in the database; no cut-off is given here.

Columns and labels:
Assay type in all cases: functional, cell-based
[1] = target: Melanocortin receptor 3 (Mus musculus) (UniProt P33033); experiment: Agonist activity at mouse melanocortin 3 receptor expressed in HEK293 cells at 100 uM after 48 hrs by cAMP based beta-galactosidase reporter gene assay
Outline: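 HEK-293 cells stably expressing mouse MC3R were CRE/β-galactosidase reporter transfected and stimulated 48 h later for 6 h in IBMX/BSA DMEM. Peptide concentrations reached 100 µM. ONPG read at OD405, normalized to protein and forskolin.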

Melanocortin receptor 4 = Melanocortin receptor 4 (Mus musculus, UniProt P56450); experiment: Agonist activity at mouse melanocortin 4 receptor expressed in HEK293 cells after 48 hrs by cAMP based beta-galactosidase reporter gene assay
Melanocortin receptor 3 = Melanocortin receptor 3 (Mus musculus, UniProt P33033); experiment: Agonist activity at mouse melanocortin 3 receptor expressed in HEK293 cells after 48 hrs by cAMP based beta-galactosidase reporter gene assay
Melanocortin receptor 5 = Melanocortin receptor 5 (Mus musculus, UniProt P41149); experiment: Agonist activity at mouse melanocortin 5 receptor expressed in HEK293 cells after 48 hrs by cAMP based beta-galactosidase reporter gene assay
[2] = target: Melanocyte-stimulating hormone receptor (Mus musculus, UniProt Q01727); experiment: Agonist activity at mouse melanocortin 1 receptor expressed in HEK293 cells after 48 hrs by cAMP based beta-galactosidase reporter gene assay
Chain of Melanocyte-stimulating hormone receptor (Q01727 whole entry): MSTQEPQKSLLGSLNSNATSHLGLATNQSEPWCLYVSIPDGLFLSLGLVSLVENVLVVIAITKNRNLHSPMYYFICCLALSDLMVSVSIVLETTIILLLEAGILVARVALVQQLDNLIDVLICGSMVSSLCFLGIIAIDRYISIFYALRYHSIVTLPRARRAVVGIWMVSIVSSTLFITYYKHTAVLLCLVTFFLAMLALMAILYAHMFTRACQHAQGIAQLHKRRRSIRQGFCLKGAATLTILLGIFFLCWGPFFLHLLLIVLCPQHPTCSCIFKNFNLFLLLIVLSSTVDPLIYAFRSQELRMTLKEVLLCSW

Chain of Melanocortin receptor 3 (P33033 whole entry): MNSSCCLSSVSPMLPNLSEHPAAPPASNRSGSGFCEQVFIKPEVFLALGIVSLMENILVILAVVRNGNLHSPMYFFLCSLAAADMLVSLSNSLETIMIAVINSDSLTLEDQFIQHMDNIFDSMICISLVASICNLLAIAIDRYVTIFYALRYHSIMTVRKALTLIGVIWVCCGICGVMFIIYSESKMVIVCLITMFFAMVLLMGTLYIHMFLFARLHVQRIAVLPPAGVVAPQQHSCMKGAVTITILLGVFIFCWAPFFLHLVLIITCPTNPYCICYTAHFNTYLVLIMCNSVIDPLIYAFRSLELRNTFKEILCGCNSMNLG
Chain of Melanocortin receptor 5 (P41149 whole entry): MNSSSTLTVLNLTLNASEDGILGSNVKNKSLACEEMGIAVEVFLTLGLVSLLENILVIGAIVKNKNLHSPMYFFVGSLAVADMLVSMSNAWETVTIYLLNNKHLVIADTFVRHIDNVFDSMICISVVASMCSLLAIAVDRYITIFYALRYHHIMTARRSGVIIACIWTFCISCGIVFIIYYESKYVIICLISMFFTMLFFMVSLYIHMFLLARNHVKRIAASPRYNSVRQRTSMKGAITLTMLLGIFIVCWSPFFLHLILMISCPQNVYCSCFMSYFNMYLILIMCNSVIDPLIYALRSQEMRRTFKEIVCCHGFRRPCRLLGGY
Chain of Melanocortin receptor 4 (P56450 whole entry): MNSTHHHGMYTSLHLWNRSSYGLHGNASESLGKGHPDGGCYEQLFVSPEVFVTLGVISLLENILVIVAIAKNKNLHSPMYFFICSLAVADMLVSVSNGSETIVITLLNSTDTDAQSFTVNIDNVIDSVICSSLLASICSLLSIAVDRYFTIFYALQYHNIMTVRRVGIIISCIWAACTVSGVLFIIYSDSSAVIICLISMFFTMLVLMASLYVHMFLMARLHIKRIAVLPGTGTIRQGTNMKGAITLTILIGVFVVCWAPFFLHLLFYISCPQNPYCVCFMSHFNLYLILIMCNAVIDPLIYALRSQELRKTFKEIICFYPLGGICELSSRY
Chain of Melanocortin receptor 3 (Mus musculus) (P33033 whole entry): as the sequence (P33033 whole entry) above

Structure (SMILES)	Activity [1]	EC50 (Melanocortin receptor 4)	EC50 (Melanocortin receptor 3)	EC50 (Melanocortin receptor 5)	EC50 [2]
C[C@@H]1NC(=O)[C@H](CC(N)=O)NC(=O)[C@H](Cc2c[nH]c3ccccc23)NC(=O)[C@H](CCCNC(=N)N)N2C[C@@H](Cc3ccccc3)NC(=O)[C@@H](CSCC2=O)NC(=O)[C@H](Cc2cnc[nH]2)NC(=O)[C@@H](NC(=O)[C@@H](N)Cc2ccc(O)cc2)CSSC[C@@H](C(=O)N[C@@H](Cc2ccc(O)cc2)C(N)=O)NC(=O)[C@H](Cc2ccccc2)NC1=O		3210 nM			
CC(=O)N[C@@H](Cc1cnc[nH]1)C(=O)N[C@H](Cc1ccccc1)C(=O)N[C@@H]1CSCC(=O)N([C@@H](Cc2c[nH]c3ccccc23)C(N)=O)C[C@H](CCCN=C(N)N)NC1=O		650 nM	7600 nM	335 nM	164 nM
C[C@@H]1NC(=O)[C@H](CC(N)=O)NC(=O)[C@H](Cc2c[nH]c3ccccc23)N2C[C@H](CCCN=C(N)N)NC(=O)[C@H](CSCC2=O)NC(=O)[C@@H](Cc2ccccc2)NC(=O)[C@H](Cc2cnc[nH]2)NC(=O)[C@@H](NC(=O)[C@@H](N)Cc2ccc(O)cc2)CSSC[C@@H](C(=O)N[C@@H](Cc2ccc(O)cc2)C(N)=O)NC(=O)[C@H](Cc2ccccc2)NC1=O		85 nM	495 nM	72 nM	33 nM
C[C@@H]1NC(=O)[C@H](CC(N)=O)NC(=O)[C@H](Cc2c[nH]c3ccccc23)NC(=O)[C@H](CCCNC(=N)N)N2C[C@@H](Cc3ccccc3)NC(=O)[C@H](CSCC2=O)NC(=O)[C@H](Cc2cnc[nH]2)NC(=O)[C@@H](NC(=O)[C@@H](N)Cc2ccc(O)cc2)CSSC[C@@H](C(=O)N[C@@H](Cc2ccc(O)cc2)C(N)=O)NC(=O)[C@H](Cc2ccccc2)NC1=O	inactive				

Second part, the compound after the results:

Activity [1]	EC50 (Melanocortin receptor 4)	EC50 (Melanocortin receptor 3)	EC50 (Melanocortin receptor 5)	EC50 [2]	Structure (SMILES)
inactive					C[C@@H]1NC(=O)[C@H](CC(N)=O)NC(=O)[C@H](Cc2c[nH]c3ccccc23)NC(=O)[C@H](CCCNC(=N)N)NC(=O)[C@@H](Cc2ccccc2)N2C[C@H](Cc3cnc[nH]3)NC(=O)[C@@H](CSCC2=O)NC(=O)[C@@H](NC(=O)[C@@H](N)Cc2ccc(O)cc2)CSSC[C@@H](C(=O)N[C@@H](Cc2ccc(O)cc2)C(N)=O)NC(=O)[C@H](Cc2ccccc2)NC1=O
	0.27 nM	2 nM	2.3 nM	0.35 nM	C[C@@H]1NC(=O)[C@H](CC(N)=O)NC(=O)[C@H](Cc2c[nH]c3ccccc23)NC(=O)[C@H](CCCN=C(N)N)NC(=O)[C@@H](Cc2ccccc2)NC(=O)[C@H](Cc2cnc[nH]2)NC(=O)[C@@H](NC(=O)[C@@H](N)Cc2ccc(O)cc2)CSSC[C@@H](C(=O)N[C@@H](Cc2ccc(O)cc2)C(N)=O)NC(=O)[C@H](Cc2ccccc2)NC1=O
